Source: ChEMBL document CHEMBL3091366, “New 5-Aryl-1H-imidazoles display in vitro antitumor activity against apoptosis-resistant cancer models, including melanomas, through mitochondrial targeting” (J Med Chem, 2013)
Calls of active or inactive are those of the source. The rule behind the calls is not given here.

Assays:
SK-MEL-28 [1] = experiment: Effect on oxygen consumption in human SK-MEL-28 cells at 10 uM by oxygraphic analysis; assay type: functional, cell-based
Method in brief: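 Compound added directly at 10 µM to the oxygraph chamber holding SKMEL-28 cells; ROUTINE respiration recorded by Clark-electrode high-resolution respirometry at 37 °C in phenol red-free DMEM with glucose 1 g/L and pyruvate 110 mg/L, with stirring.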

SK-MEL-28 [2] = experiment: Increase in cell size of human SK-MEL-28 cells at 5 uM after 24 hrs by MitoTracker Green FM-based fluorescence microscopic analysis; assay type: functional
Method in brief: (§1)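 SKMEL-28 cells seeded on glass coverslips 48 h before treatment at 5 µM (3 to 48 h); two washes, mitochondria stained with 100 nM MitoTracker Green FM in phenol red-free RPMI for 30 min, rinsed twice, viewed by fluorescence microscopy. Three coverslips per condition.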

SK-MEL-28 [3] = experiment: Effect on mitochondrial morphology in human SK-MEL-28 cells at 5 uM after 24 hrs by MitoTracker Green FM-based fluorescence microscopic analysis; assay type: functional, cell-based; method in brief: as §1
T47D = experiment: Cytotoxicity against human T47D cells assessed as residual growth at 10 uM; assay type: functional
MDA-MB-468 = experiment: Cytotoxicity against human MDA-MB-468 cells assessed as residual growth at 10 uM; assay type: functional
MDA-MB-231 = experiment: Cytotoxicity against human MDA-MB-231 cells assessed as residual growth at 10 uM; assay type: functional
MCF7 [4] = experiment: Cytotoxicity against human MCF7 cells assessed as residual growth at 10 uM; assay type: functional
PC-3 = experiment: Cytotoxicity against human PC3 cells assessed as residual growth at 10 uM; assay type: functional
TK-10 = experiment: Cytotoxicity against human TK10 cells assessed as residual growth at 10 uM; assay type: functional
CAKI-1 = experiment: Cytotoxicity against human Caki1 cells assessed as residual growth at 10 uM; assay type: functional
A498 = experiment: Cytotoxicity against human A498 cells assessed as residual growth at 10 uM; assay type: functional
SK-OV-3 = experiment: Cytotoxicity against human SKOV3 cells assessed as residual growth at 10 uM; assay type: functional
OVCAR-8 = experiment: Cytotoxicity against human OVCAR8 cells assessed as residual growth at 10 uM; assay type: functional
IGROV-1 = experiment: Cytotoxicity against human IGROV1 cells assessed as residual growth at 10 uM; assay type: functional
UACC-62 = experiment: Cytotoxicity against human UACC62 cells assessed as residual growth at 10 uM; assay type: functional
SK-MEL-28 [5] = experiment: Cytotoxicity against human SK-MEL-28 cells assessed as residual growth at 10 uM; assay type: functional
Malme-3M = experiment: Cytotoxicity against human MALME-3M cells assessed as residual growth at 10 uM; assay type: functional
LOX IMVI = experiment: Cytotoxicity against human LOXIMVI cells assessed as residual growth at 10 uM; assay type: functional
SNB-75 = experiment: Cytotoxicity against human SNB75 cells assessed as residual growth at 10 uM; assay type: functional
SNB-19 = experiment: Cytotoxicity against human SNB19 cells assessed as residual growth at 10 uM; assay type: functional
SF-539 = experiment: Cytotoxicity against human SF539 cells assessed as residual growth at 10 uM; assay type: functional
KM12 = experiment: Cytotoxicity against human KM12 cells assessed as residual growth at 10 uM; assay type: functional
HCT-15 = experiment: Cytotoxicity against human HCT15 cells assessed as residual growth at 10 uM; assay type: functional
HCT-116 = experiment: Cytotoxicity against human HCT116 cells assessed as residual growth at 10 uM; assay type: functional
HCC 2998 = experiment: Cytotoxicity against human HCC2998 cells assessed as residual growth at 10 uM; assay type: functional
NCI-H522 = experiment: Cytotoxicity against human NCI-H522 cells assessed as residual growth at 10 uM; assay type: functional
NCI-H460 = experiment: Cytotoxicity against human NCI-H460 cells assessed as residual growth at 10 uM; assay type: functional
NCI-H23 = experiment: Cytotoxicity against human NCI-H23 cells assessed as residual growth at 10 uM; assay type: functional
NCI-H226 = experiment: Cytotoxicity against human NCI-H226 cells assessed as residual growth at 10 uM; assay type: functional
HOP-62 = experiment: Cytotoxicity against human HOP62 cells assessed as residual growth at 10 uM; assay type: functional
[6] = Cytotoxicity against human EKVX cells assessed as residual growth at 10 uM; assay type: functional
A549 = experiment: Cytotoxicity against human A549 cells assessed as residual growth at 10 uM; assay type: functional
SR = experiment: Cytotoxicity against human SR cells assessed as residual growth at 10 uM; assay type: functional
CCRF-CEM = experiment: Cytotoxicity against human CCRF-CEM cells assessed as residual growth at 10 uM; assay type: functional
SK-MEL-28 [7] = experiment: Induction of apoptosis in apoptotic-resistant human SK-MEL-28 cells at 5 uM after 24 to 72 hrs by TUNEL staining-based flow cytometry; assay type: functional, cell-based
Method in brief: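 SKMEL-28 cells treated with 5 µM for 24, 48 and 72 h; apoptosis by TUNEL plus propidium iodide staining (APO-Direct kit) read by flow cytometry. Kit negative/positive controls, plus PC-3 cells untreated or given 1 µM narciclasine 72 h as internal controls. Quadruplicate (kit controls singlet); mean ± SEM.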

SK-MEL-28 [8] = experiment: Cytostatic activity against apoptotic-resistant human SK-MEL-28 cells assessed as increase in cell size at 5 uM after 72 hrs by quantitative videomicroscopy; assay type: functional, cell-based
Method in brief: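 SK-MEL-28 cells exposed to 5 µM for 24, 48 and 72 h. Cell cycle was read by flow cytometry with propidium iodide plus TUNEL double staining (APO-Direct kit), in quadruplicate. Videomicroscopy photographed each field every 4 min over 72 h. Global growth is cells at a time point divided by cells at time 0; the treated/control ratio gives GGR. Cell death was judged from morphology. Run twice, in triplicate and in quadruplicate.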

[9] = Cytotoxicity against HLF cells assessed as growth inhibition after 72 hrs by MTT-based colorimetric assay; assay type: cell-based; settings: Homo sapiens
Method in brief: (§2)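 MTT colorimetric assay, 72 h exposure to the fumarate salt. Read-out is reduction of MTT to formazan by living cells. IC50 is the concentration that reduces the whole cell population by 50%. Six replicates per condition. Where compounds were not tested on every line, apoptosis-sensitive lines were PC3, MCF-7, LoVo and B16F10, and apoptosis-resistant lines were U373, T98G, A549 and SK-MEL-28.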

MCF7 [10] = experiment: Cytotoxicity against apoptotic-sensitive human MCF7 cells assessed as growth inhibition after 72 hrs by MTT-based colorimetric assay; assay type: functional, cell-based; settings: Homo sapiens, MCF7, 72 h; method in brief: as §2
[11] = Cytotoxicity against apoptotic-resistant human U373 cells assessed as growth inhibition after 72 hrs by MTT-based colorimetric assay; assay type: functional, cell-based, U-373MG ATCC; settings: Homo sapiens, U373 MG, 72 h; method in brief: as §2

C=CCCCCOc1ccccc1-c1cnc(OCCCCC=C)n1C
Activity (SK-MEL-28 [1]): inactive | Activity (SK-MEL-28 [2]): Active | Activity (SK-MEL-28 [3]): inactive | Activity (T47D): 61.88% | Activity (MDA-MB-468): 25.48% | Activity (MDA-MB-231): 66.46% | Activity (MCF7 [4]): 42.18% | Activity (PC-3): 73.54% | Activity (TK-10): 74.98% | Activity (CAKI-1): 54.94% | Activity (A498): 51.15% | Activity (SK-OV-3): 74.99% | Activity (OVCAR-8): 83.91% | Activity (IGROV-1): 62.95% | Activity (UACC-62): 55.73% | Activity (SK-MEL-28 [5]): 73.36% | Activity (Malme-3M): 62.83% | Activity (LOX IMVI): 69.06% | Activity (SNB-75): 81.88% | Activity (SNB-19): 91.08% | Activity (SF-539): 81.04% | Activity (KM12): 38.37% | Activity (HCT-15): 52.21% | Activity (HCT-116): 61.02% | Activity (HCC 2998): 61.08% | Activity (NCI-H522): 12.63% | Activity (NCI-H460): 55.6% | Activity (NCI-H23): 76.02% | Activity (NCI-H226): 92.21% | Activity (HOP-62): 77.15% | Activity [6]: 85.23% | Activity (A549): 50.25% | Activity (SR): 30.69% | Activity (CCRF-CEM): 80.85% | Activity (SK-MEL-28 [7]): inactive | Activity (SK-MEL-28 [8]): Active | IC50 [9]: 22 µM | IC50 (MCF7 [10]): 5 µM | IC50 [11]: 7 µM
